Screening data as filed in PubChem BioAssay.
The list is not random: actives were taken first. Their share in the collection is about 3.2%.
NR2E3 ag-1 = NR2E3 agonists in two-hybrid cells, primary screen, cell-based, luminescence, CHO-S, Gal4-NCOR/VP16-NR2E3 | Photoreceptor-specific nuclear receptor (Homo sapiens), Q9Y5X4 | luciferase | inhibition of corepressor binding, % at 3.98 µM | hit rate 0.35% among 360,000 | AID 602229, 2012;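 active means inhibition above the mean of all tested compounds plus 3 SD, cut at about 70% in these data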;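 further: 0% = DMSO with NR2E3 transfected cells and 100% = cells lacking NR2E3 construct; higher means lower luciferase signal from less NR2E3 corepressor binding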
SMARCA2 act = SMARCA2 (BRM) function activators, primary screen, cell-based, luminescence, high throughput; MG213 cells, MMTV-luciferase reporter, dexamethasone, overnight; activation, % at 9.1 µM; hit rate 1% among 370,000; AID 652017, 2013; in the data active means activation above about 7.8%;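 further: 0% = vehicle wells and 100% = reference activator wells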
DAX1 inh-1 = DAX1 (NR0B1) inhibitors on StAR promoter, primary screen, cell-based, luminescence, SF-1 (NR5A1), full-length DAX-1; inhibition, % at 6.8 µM; AID 652010, 2013; HEK293T StAR-luciferase reporter, SF-1/DAX-1 repression relief; hit rate 1.1% among 370,000;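 active means inhibition above the mean over all tested compounds plus 3 SD, cut at about 3.6% in these data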;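 further: 0% = DAX-1 cells with DMSO and 100% = cells lacking DAX-1 with DMSO; higher inhibition means more luminescence from relief of DAX-1 repression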
NR2E3 ag-2 = inhibitors of NR2E3-RetCOR corepressor binding, primary screen, NR2E3 agonist project, biochemical, TR-FRET, GST-NR2E3, biotin-RetCOR | hit rate 0.12% among 320,000 | inhibition of corepressor binding, % at 4.78 µM | 1536-well | Photoreceptor-specific nuclear receptor (Homo sapiens), Q9Y5X4 | AID 2300, 2010;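 active means percent inhibition above the cutoff of mean plus 3 SD of all tested compounds, set per screening campaign, cut at about 20% in these data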;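 further: 0% = DMSO wells and 100% = biotin wells as full block of FRET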
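Test system – NR2E3–RetCOR corepressor complex · Quantity – NR2E3 fusion 1.35 nM · Buffer or medium – Tris pH 7.5 · Incubation – Compound–protein incubation for 5 h at 4 °C · Technique – TR-FRET, Eu(K)-anti-GST donor, streptavidin-D2 acceptor, ex 340, em 617/671 nm · Evaluation – percent inhibition of 671/617 nm emission ratio versus biotin and DMSO controls · Plate – 1536-well format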
JMJD2C inh = inhibitors of GASC-1 histone demethylase, primary screen, biochemical, fluorescence, DELFIA europium | Lysine-specific demethylase 4C (Homo sapiens), Q9H3R0 | GST-JMJD2C(1-420) H3K9me3 demethylation | inhibition, % at 2.35 µM | hit rate 0.069% among 330,000 | AID 2099, 2009;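 active means more than half of a compound's replicate wells show inhibition beyond 50%, single wells judged on their own value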;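 further: signal counts dimethyl H3K9 product captured on neutravidin plate; 0% = median of DMSO wells and 100% = 0.3 times that DMSO median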
Target sequence (Q9H3R0 1-420 limits assumed): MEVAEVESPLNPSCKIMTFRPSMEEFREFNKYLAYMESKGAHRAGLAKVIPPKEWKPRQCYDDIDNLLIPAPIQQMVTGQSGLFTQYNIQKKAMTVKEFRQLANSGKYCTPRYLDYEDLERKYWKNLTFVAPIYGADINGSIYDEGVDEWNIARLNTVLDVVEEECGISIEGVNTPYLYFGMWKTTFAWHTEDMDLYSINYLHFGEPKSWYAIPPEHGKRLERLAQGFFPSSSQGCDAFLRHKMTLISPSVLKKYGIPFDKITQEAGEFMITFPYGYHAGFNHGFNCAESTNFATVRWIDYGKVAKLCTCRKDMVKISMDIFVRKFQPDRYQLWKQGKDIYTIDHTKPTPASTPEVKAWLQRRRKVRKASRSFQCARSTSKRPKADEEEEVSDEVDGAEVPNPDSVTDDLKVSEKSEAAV
DAX1 inh-2 = DAX1 (NR0B1) inhibitors, primary screen, cell-based, HEK293, Gal4-DAX1, luciferase luminescence | Nuclear receptor subfamily 0 group B member 1 (Homo sapiens), P51843 | HEK293 Gal4-DAX1 luciferase reporter | inhibition, % at 6.75 µM | hit rate 0.99% among 340,000;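 active means inhibition above the mean over all tested compounds plus 3 SD, cut at about 4.2% in these data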;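 further: 0% = DAX1-transfected cells with DMSO and 100% = empty-vector control cells with DMSO; inhibition shows as a rise in luminescence from relieved DAX1 repression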
Active calls of the source: *; i = inactive; . = not tested or not shown.

SMILES | NR2E3 ag-1 | SMARCA2 act | DAX1 inh-1 | NR2E3 ag-2 | JMJD2C inh | DAX1 inh-2
COc1cc(NC(=O)C2CCCN(S(=O)(=O)c3ccc(Br)s3)C2)cc(OC)c1 (stereo not drawn) | . | -4.2 | -0.3 | . | . | .
CCN1Cc2nnn(CC3CCCCC3)c2-c2ccccc2S1(=O)=O | . | -1.3 | -1.6 | . | . | .
N#C/C(=C\c1c(Cl)cccc1Cl)c1nc2ccccc2[nH]1 | -31.9 | 4.4 | -0.1 | 1.4 | 3.2 | -1.1
Cc1cc(Nc2ccc(F)cc2F)n2nc(C)nc2n1 | -35.8 | -1.5 | 1.3 | 0.1 | -5.5 | 4.9*
O=c1c(Cc2c(F)cccc2Cl)c(O)ccn1CCCn1ccnc1 | 11.2 | -0.4 | 0.4 | 2.5 | 1.6 | 4.3*
CCc1ccccc1NC(=O)CN1C(=O)c2ccccc2S1(=O)=O | -7.6 | 7.1 | 0.0 | 5.6 | -1.3 | 4.5*
Cc1cnc(NC(=O)CCN2C(=O)C3CCCCC3C2=O)s1 (stereo not drawn) | -1.5 | 0.0 | 0.3 | -4.0 | 5.0 | 6.7*
CNc1cccc(-c2ccc(C(C)=O)s2)n1 | -86.1 | 3.2 | 4.0* | . | . | .
c1csc(-c2nc3ccccc3s2)c1 | -26.1 | -0.2 | 0.3 | -0.9 | 0.8 | 4.6*
CCCCN1CC[C@@H](C)Oc2cc(Br)ccc2S1(=O)=O | . | -2.6 | -1.4 | . | . | .
Brc1cccc(C2Nc3cccc4cccc(c34)N2)c1 | -20.3 | -4.9 | 0.4 | 3.5 | -4.9 | 5.2*
Cc1ccc2c(c1)Oc1ccccc1C=C2C(=O)O | -12.8 | 1.1 | 0.5 | -1.2 | 1.1 | 4.3*
Cc1ccc(C2(COC(=O)C(C)C)CO2)c(OC(=O)C(C)C)c1 (stereo not drawn) | -17.6 | 1.6 | 0.2 | 4.3 | -10.4 | 4.6*
C=CCN(C)CC#Cc1ccc(F)cc1 | . | -0.1 | 0.9 | . | . | .
Cc1ccc2nc(-c3ccc(NC(=O)CN4CCN(c5ccccn5)CC4)cc3)sc2c1 | -112.1 | 6.8 | 0.1 | -1.8 | 6.1 | .
CCCCOc1ccc(C(=O)Nc2ccc(N3CCN(C(C)=O)CC3)cc2)cc1 | 2.0 | 2.0 | -1.0 | 1.2 | 61.2* | -0.7
CCOC(=O)c1cnc2cc(-c3ccc(C)cc3)nn2c1C | -44.3 | -2.4 | 1.0 | . | . | 1.9
CCN(CC)CCn1c(C)nc2ccccc21 | -0.2 | 3.1 | -0.2 | 0.2 | -3.9 | 4.3*
Clc1ccc(OCCN2CCCCC2)cc1Cl | -6.6 | -0.9 | 0.1 | -0.1 | -4.3 | 0.9
O=C(c1cc2nc(-c3ccco3)cc(C(F)(F)F)n2n1)N1CCCCCC1 | 21.2 | 4.0 | -0.5 | -1.5 | 3.6 | -0.2
O=C(NNC(=O)c1ccccc1Br)c1ccccc1Cl | -35.1 | -1.3 | 0.8 | 1.3 | 6.0 | 5.5*
Cc1ccc2nc(-c3ccc(SCC(=O)O)nc3)[nH]c2c1 | -35.5 | -4.2 | 1.0 | 0.6 | -53.2 | -1.1
COC(=O)c1cccc(NC(=O)Nc2ccccc2OC)c1 | -86.9 | 2.2 | 0.2 | 4.3 | 7.5 | 6.5*
CCOC(=O)c1cccc(NC(=O)CN(C)S(=O)(=O)c2ccc(F)cc2)c1 | . | -0.3 | -1.1 | . | . | .
COc1ccc(NC(=O)Nc2ccccc2F)cc1Cl | -103.8 | 4.6 | 3.7* | -0.3 | 3.3 | 3.0
Cc1cc(NS(=O)(=O)c2ccc(NC(=O)/C=C/c3ccc(C)o3)cc2)nc(C)n1 | -23.8 | -4.5 | -0.4 | 1.4 | -1.2 | 4.6*
Cc1ccc(-c2nc(=S)c3c(n2Cc2ccco2)CCCC3)cc1 | -10.4 | -1.5 | 0.0 | . | . | 0.8
COc1ccc2nc(C)cc(Nc3ccc(N4CCOCC4)cc3)c2c1 | -15.3 | -0.2 | 0.0 | -0.8 | 0.6 | 0.9
O=C1N(c2ccccc2)CC2CC(c3ccccc3)N3CCCC123 (stereo not drawn) | . | -3.2 | -1.6 | . | . | .
